# Laboratory results reported in ChEMBL document CHEMBL4689842, “EUbOPEN Chemogenomics Library wave 1” (2021).
# Several values for one entry are separate records, joined by “and”; a condition that tells them apart may be missing. Equal values may be shown once.
# Tested on: Fibroblast
# Assay: Multiplex assay against human fibroblast
# Assay type: toxicity, cell-based
# Conditions: 1 µM, compound concentration 1 uM
# Procedure, shortened: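 With compound added, live cells were imaged on a CQ1 microscope at 37°C and 5% CO2; staining with Hoechst33342, BioTracker Green Microtubule Cytoskeleton Dye, MitoTracker Red and Annexin V Alexa Fluor 680 had been done at seeding. The CellPathfinder machine-learning gating scheme split cells into Hoechst high-intensity objects or normal cells, normal cells into healthy, pyknosed or fragmented nuclei, and pyknosed cells into mitotic or apoptotic. The tubulin, mitochondrial-mass and membrane-permeability phenotypes are per cents of healthy-nucleus cells.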
structure (smiles),measurement,setting,value
C[C@]1(O)C[C@@H](c2nc(-c3ccc4ccc(-c5ccccc5)nc4c3)c3c(N)nccn32)C1 [LINSITINIB],Population Apoptotic (%),"12 h, replicate 1",56% and 93%
same,Population Fragmented Nuclei (%),"12 h, replicate 1",43% and 32%
same,Population Healthy Nuclei (%),"12 h, replicate 1",44% and 50%
same,Population Hoechst High Intensity Objects (%),"12 h, replicate 1",18% and 12%
same,Population Membrane Permeable-Phenotype (%),"12 h, replicate 1",13% and 8%
same,Population Mitochondria Different-Phenotype (%),"12 h, replicate 1",1%
same,Population Normal (%),"12 h, replicate 1",81% and 87%
same,Population Pyknosed Nuclei (%),"12 h, replicate 1",11% and 17%
same,Total Cell Count,"12 h, replicate 1",345 and 206
same,Population Apoptotic (%),"12 h, replicate 2",40% and 66%
same,Population Fragmented Nuclei (%),"12 h, replicate 2",56% and 76%
same,Population Healthy Nuclei (%),"12 h, replicate 2",31% and 18%
same,Population Hoechst High Intensity Objects (%),"12 h, replicate 2",45% and 43%
same,Population Membrane Permeable-Phenotype (%),"12 h, replicate 2",0% and 9%
same,Population Mitotic Cells (%),"12 h, replicate 2",60% and 33%
same,Population Normal (%),"12 h, replicate 2",54% and 56%
same,Population Pyknosed Nuclei (%),"12 h, replicate 2",12% and 5%
same,Total Cell Count,"12 h, replicate 2",75 and 105
same,Population Apoptotic (%),"24 h, replicate 1",52% and 80%
same,Population Fragmented Nuclei (%),"24 h, replicate 1",47% and 33%
same,Population Healthy Nuclei (%),"24 h, replicate 1",44% and 51%
same,Population Hoechst High Intensity Objects (%),"24 h, replicate 1",22% and 12%
same,Population Membrane Permeable-Phenotype (%),"24 h, replicate 1",9%
same,Population Mitochondria Different-Phenotype (%),"24 h, replicate 1",2% and 4%
same,Population Mitotic Cells (%),"24 h, replicate 1",47% and 20%
same,Population Normal (%),"24 h, replicate 1",77% and 87%
same,Population Pyknosed Nuclei (%),"24 h, replicate 1",8% and 14%
same,Total Cell Count,"24 h, replicate 1",364 and 202
same,Population Apoptotic (%),"24 h, replicate 2",50%
same,Population Fragmented Nuclei (%),"24 h, replicate 2",58% and 75%
same,Population Healthy Nuclei (%),"24 h, replicate 2",37% and 21%
same,Population Hoechst High Intensity Objects (%),"24 h, replicate 2",33% and 52%
same,Population Membrane Permeable-Phenotype (%),"24 h, replicate 2",21% and 18%
same,Population Mitotic Cells (%),"24 h, replicate 2",50%
same,Population Normal (%),"24 h, replicate 2",66% and 47%
same,Population Pyknosed Nuclei (%),"24 h, replicate 2",3%
same,Total Cell Count,"24 h, replicate 2",77 and 109
